Only some compounds are listed: those with a hit (about 2.1% of all), similar ones and a draw of the others.
APJ antag – antagonists of human APJ apelin receptor | P35414 | CHO-K1 APJ beta-arrestin complementation, luminescence | inhibition, % at 20 µM | 0.32% of 330,000 active | AID 2521;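 active means inhibition above about 40% at 20 µM, limit read from the data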;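 further: cells challenged with 10 nM apelin-13 agonist together with compound; plate controls were apelin-13 plus DMSO wells for no effect and DMSO wells lacking apelin-13 for full effect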
APJ agonist – APJ receptor agonism; P35414; activation, % at 20 µM; 0.11% of 330,000 active; AID 2520; CHO-K1 APJ PathHunter beta-arrestin, luminescence; 0% DMSO wells, 100% apelin;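 active means activation more than six SD over the plate average, tested at 20 µM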;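 further: 0% = DMSO alone and 100% = apelin-13 at 10 nM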
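Assay system – PathHunter CHO-K1 APJ (AGTRL-1) beta-arrestin reporter cells · Compound – one dose, 20 µM compound, 1% DMSO · Timing – compound 90 min 25 °C, reagent 1 h · Measured by – luminescence from split beta-galactosidase complementation, Galacton Star/Emerald II substrate · Measure – beta-arrestin recruitment to APJ as agonist activity, luminescent signal · Benchmarks – DMSO vs Apelin-13 10 nM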
EBI2 block – blocks human EBI2 receptor beta-arrestin signaling; P32249; inhibition, % at 5 µM; 0.81% of 360,000 active; EBI2 beta-arrestin recruitment, luminescence, 7a,25-OHC stimulated; AID 651636; in the data active means inhibition above about 38%;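 further: enzyme fragment complementation signal reports receptor beta-arrestin coupling in cells; 0% = agonist plus DMSO wells and 100% = wells without agonist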
CXCR6 block – blocks human CXCR6 beta-arrestin recruitment; O00574; 0.36% of 360,000 active; inhibition, % at 20 µM; CHO-K1 PathHunter CXCR6 beta-arrestin, luminescence; in the data active means inhibition above about 34%, passing the limit was not always enough;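 further: antagonist mode with CXCL16 agonist at 10 nM final; 0% = 10 nM CXCL16 with DMSO and 100% = unstimulated wells without agonist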
CCR6 antagonist – antagonists of human CCR6 receptor | P51684 | AID 493098 | CHO-K1 CCR6 PathHunter beta-arrestin, luminescence, CCL20-stimulated | 0.49% of 340,000 active | inhibition, % at 20 µM;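 active means compounds whose inhibition of the agonist-driven luminescence signal at 20 µM reaches about 50%, limit read from the data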;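 further: cells stimulated with CCL20 at 14 nM final; plate controls were DMSO with CCL20 for no effect and DMSO without agonist for full effect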
m5-HT2A agonist – activates the mouse 5-HT2A serotonin receptor; AID 624169; activation, % at 7.6 µM; 0.66% of 360,000 active; CHO-K1 mHTR2A beta-arrestin complementation, luminescence; percent of 30 µM serotonin response;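 active means activation above a run cutoff, the mean activation of all tested compounds plus 3 SD, cut at about 14% in these data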;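 further: 0% = plate median of compound wells and 100% = 30 µM serotonin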
Target sequence (P35363 whole entry, looked up): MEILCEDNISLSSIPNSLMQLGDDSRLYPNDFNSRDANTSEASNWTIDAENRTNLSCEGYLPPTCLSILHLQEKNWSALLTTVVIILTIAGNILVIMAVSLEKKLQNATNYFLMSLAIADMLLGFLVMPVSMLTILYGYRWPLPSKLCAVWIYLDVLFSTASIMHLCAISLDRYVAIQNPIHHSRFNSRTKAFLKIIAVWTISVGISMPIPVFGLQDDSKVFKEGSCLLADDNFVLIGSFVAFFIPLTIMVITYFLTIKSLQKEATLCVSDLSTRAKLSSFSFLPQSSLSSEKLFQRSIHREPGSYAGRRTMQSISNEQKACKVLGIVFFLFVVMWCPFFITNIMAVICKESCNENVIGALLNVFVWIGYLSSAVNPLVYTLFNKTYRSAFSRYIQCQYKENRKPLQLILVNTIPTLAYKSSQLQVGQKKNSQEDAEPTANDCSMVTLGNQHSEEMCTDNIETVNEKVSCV
APJ ag confirm – confirmation of human APJ apelin receptor agonists; shares compounds with APJ agonist; CHO-K1 APJ PathHunter beta-arrestin, luminescence; activation, % at 20 µM; 10% of 310 active; AID 2764;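 active means activation above 40%, taking the highest of four retests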;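 further: plate controls were DMSO wells for no effect and apelin-13 at 10 nM for full effect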
The depositor's hits bear a star; · = not tested or not shown.

SMILES | APJ antag | APJ agonist | EBI2 block | CXCR6 block | CCR6 antagonist | m5-HT2A agonist | APJ ag confirm
O=C(c1cnn2c(C(F)(F)F)cc(-c3cccs3)nc12)N1CCN(Cc2ccccc2)CC1 | -4 | 30* | -2 | -3 | 4 | 12 | 8
COc1ccc(N(C(=O)c2ccncc2)S(=O)(=O)c2ccc3c4c(cccc24)C(=O)N3C)cc1 | 3 | 0 | 16 | 0 | 9 | 3 | ·
Cc1c2ccccc2c(C)c2c1ccc1ccccc12 | -27 | 41* | 12 | -19 | -16 | -1 | 20
COc1ccc2cc3c(N)nn(C(=O)c4ccccc4[N+](=O)[O-])c3nc2c1 | 0 | 0 | 6 | -4 | 6 | 1 | ·
O=C(Cc1ccc(Cl)cc1)Nc1ccc(-c2nnc(-c3ccco3)o2)cc1 | -10 | 1 | -3 | 1 | 10 | -6 | ·
COc1ccc(/C(N)=N/OC(=O)c2cccc([N+](=O)[O-])c2C)cc1 | -81 | 18* | 12 | -19 | -17 | 4 | 18
COc1cc(/C=N/Nc2nc(-c3ccc(S(=O)(=O)N(C)C)cc3)cs2)ccc1O | -70 | 21* | 10 | -18 | -17 | 5 | 32
Cc1cc(NC(=O)c2cccc([N+](=O)[O-])c2)n(-c2ccccc2)n1 | 1 | -2 | -8 | 0 | -22 | 5 | ·
CCc1nc(SCC#N)c(C#N)cc1C | -5 | -3 | · | · | · | · | ·
COc1ccc(CCNC(=O)c2cc(-c3cc(C)cc(C)c3O)n[nH]2)cc1OC | -4 | 0 | 14 | 4 | 10 | -2 | ·
Cc1cccc(C(=O)OCc2cc(=O)oc3c(C)c(C)ccc23)c1O | 11 | 24* | 8 | 9 | -6 | 0 | 8
CC(=O)Nc1ccc(S(=O)(=O)Oc2ccc3c(c2)C(C)=CC(C)(C)N3)cc1 | -36 | 5 | · | · | · | · | ·
Oc1ccccc1CNc1ccc(Br)cn1 | 5 | 18* | -56 | -8 | -4 | 3 | 26
O=C(c1c(F)c(F)c(F)c(F)c1F)N1CCN(Cc2ccc3c(c2)OCO3)CC1 | 6 | -4 | -10 | -10 | -2 | 3 | ·
CCN(CC)CCn1c2c(c(SCC(=O)Nc3ccc(C(C)C)cc3)nc1=O)CCCC2 | 25 | 1 | 38 | 7 | 24 | -4 | ·
COC(=O)Cn1cc(/C=C(/C#N)C(=O)N2CCOCC2)c2ccccc21 | -5 | 12* | -11 | 5 | 0 | 1 | 6
O=C(CSc1nnc(-c2ccc(Cl)cc2)n1-c1ccc(Cl)cc1)N/N=C/c1ccco1 | -80 | 18* | 16 | -22 | -34 | 1 | 17
C/C(COc1ccccc1)=N\NC(=O)c1nnn(-c2nonc2N)c1CSc1ccccc1 | -29 | 19* | -4 | -4 | 9 | 1 | 32
COc1ccc(CCNC(=O)C2CCN(C(=O)c3ccc(F)cc3)CC2)cc1 | 12 | -3 | -4 | -6 | 15 | 1 | ·
Cc1ccc2c(c1)c(=O)c1c3n2CCN(C(=O)CCl)C3CC1 (stereo not given) | -15 | 37* | -21 | 1 | -4 | 0 | 22
N=c1n(CC(=O)c2cccs2)c2ccccc2n1Cc1ccccc1 | -15 | 28* | -8 | 1 | 7 | -2 | 16
O=c1oc2cc(OCc3ccc([N+](=O)[O-])cc3)ccc2c2c1CCCC2 | 7 | 62* | -17 | -10 | -14 | 2 | 4
O=C(c1ccc(-c2ccccc2)cc1)N1CCN(c2nc3ccccc3o2)CC1 | · | · | 8 | -2 | 7 | 3 | ·
CC(C)Nc1ccc(Nc2ccnc3cc4ccccc4cc23)cc1 | 10 | 24* | 24 | 12 | 23 | -14 | 34
OCC1OC(Oc2c(Br)cc(Br)cc2Br)C(O)C(O)C1O (stereo not given) | · | · | -1 | -8 | 0 | 4 | ·
SMILES | APJ antag | APJ agonist | EBI2 block | CXCR6 block | CCR6 antagonist | m5-HT2A agonist | APJ ag confirm
NNC(=O)CN1C(c2ccccc2)=Nc2ccc(Br)cc2C1c1ccccc1 (stereo not given) | -4 | -3 | 2 | -13 | 7 | -3 | ·
CCCCOc1ccc(S(=O)(=O)NC(=O)C2(C)CCN2C(=O)Cc2ccccc2Cl)cc1 (stereo not given) | · | · | -16 | 3 | · | 1 | ·
COc1cc(OC)cc(-c2n[nH]c(=S)n2-c2cc(OC)ccc2OC)c1 | -3 | 36* | -10 | 3 | 20 | -1 | 40*
CC(C)Oc1ccc(S(=O)(=O)N2CCCCC2)cc1NC(=O)CC1OC(=O)c2ccccc21 (stereo not given) | 15 | -5 | 4 | -1 | 2 | -2 | ·
O=C(c1ccc([N+](=O)[O-])o1)N1CCN(c2nc3c(Cl)cccc3s2)CC1 | -22 | 32* | -12 | -16 | -6 | 7 | 7
CC(C)(C)OC(=O)NCCCCCNC(=O)c1nc[nH]c1C(=O)NCc1ccc(CNC(=O)OC(C)(C)C)cc1 | -22 | 12* | -39 | -26 | -7 | -1 | 9
CN1C(=O)[C@H]2[C@@H](c3ccccc3)N[C@]3(CCCN(Cc4ccco4)C3=O)[C@H]2C1=O | · | · | -2 | 0 | · | 3 | ·
CSc1cccc(NC(=S)NC(=O)CCc2ccccc2)c1 | -108 | 43* | 6 | -17 | -29 | -4 | 51*
Cc1onc(-c2ccccc2Cl)c1C(=O)O/N=C(\N)c1ccccc1 | -112 | 31* | -14 | -34 | -28 | 1 | 21
CC(C)(C)c1nc2cc(Cl)c([N+](=O)[O-])cc2o1 | 5 | 1 | 4 | -5 | 6 | 1 | ·
COc1cc(NC(=O)c2ccccc2)ccc1NC(=O)c1cc2ccccc2o1 | 3 | 17* | -10 | -1 | -5 | 2 | 1
COc1ccccc1N1CCN(C(=O)c2cc(-c3ccccc3O)on2)CC1 | -10 | -2 | 17 | 4 | 13 | -7 | ·
O=C(Nc1ccc(O)cc1)c1ccc2c(c1)C(=O)N(Cc1cccnc1)C2=O | 8 | 6 | -9 | -1 | 5 | -4 | ·
COc1ccccc1Nc1nc(NCc2ccco2)c2ccccc2n1 | 10 | -3 | -8 | -10 | -3 | -9 | ·
COc1ccc(C(=O)CSc2n[nH]c(-c3ccco3)n2)cc1 | -2 | 0 | -1 | 11 | 9 | -1 | ·
CCN(Cc1ccccc1)C(=O)Cn1cnc2c1c(=O)n(C)c(=O)n2C | 11 | 1 | 0 | -3 | -8 | -3 | ·
CN1CCCC(OC(=O)c2cc(Cl)ccc2Cl)C1 (stereo not given) | -2 | -2 | 5 | -5 | -10 | -6 | ·
C=CCC(C(=O)OC)(C(=O)OC)c1ccc([N+](=O)[O-])cc1[N+](=O)[O-] | -35 | 14* | -13 | 1 | 2 | 2 | 4
C#CCOCCOCCOCCNc1nc(N2CCN(C(=O)CCCCCCCCCCNC(=O)[C@H]([C@@H](C)CC)n3cc(CCCCN=C(N)N)nn3)CC2)nc(N2CCN(C(=O)CCCCCCCCCCNC(=O)[C@H](CCCCN)n3cc(C)nn3)CC2)n1 | 40* | 83* | · | · | -13 | · | 26
COc1ccc(/C=N/Nc2cc(C)nc3ccc(OC)cc23)c(OC)c1 | -14 | 61* | -12 | 23 | 10 | -9 | 64*
C#CCOCCOCCOCCNc1nc(N2CCN(C(=O)CCCCCCCCCCNC(=O)[C@H]([C@@H](C)CC)n3cc(CCCCCN)nn3)CC2)nc(N2CCN(C(=O)CCCCCCCCCCNC(=O)[C@H]([C@@H](C)CC)n3cc(CCCCN=C(N)N)nn3)CC2)n1 | 14 | 51* | 4 | 10 | · | 16* | 31

Assay outcomes: PubChem, several laboratories
